ZTA DNA inh – ZTA (EBV) inhibition in EBNA-1 counter-screen. P03206. ZTA-DNA binding, fluorescence polarization. inhibition, % at 11 µM. actives 0.15% (n = 320,000). AID 2234; in the data active = inhibition above about 33%
Target sequence (P03206 whole entry, looked up): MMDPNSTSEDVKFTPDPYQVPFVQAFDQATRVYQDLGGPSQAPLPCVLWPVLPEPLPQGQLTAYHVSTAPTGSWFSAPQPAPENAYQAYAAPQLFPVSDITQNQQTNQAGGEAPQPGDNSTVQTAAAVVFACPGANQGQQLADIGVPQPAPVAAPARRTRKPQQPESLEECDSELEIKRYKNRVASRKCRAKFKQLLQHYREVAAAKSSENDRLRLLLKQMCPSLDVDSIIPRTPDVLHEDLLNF
NS3 helicase inh – inhibitors of HCV NS3 helicase, primary screen, biochemical, Cy5 molecular beacon fluorescence; inhibition, % at 10.9 µM; actives 0.56% (n = 290,000); Hepatitis C virus NS3 helicase; NS3 helicase DNA unwinding;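 active = inhibition above the mean of all tested compounds plus 3 SD, set per campaign, cut at about 35% in these data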;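 note: 0% = DMSO wells and 100% = thioflavine S control wells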
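Compound dosing – single dose, 10.9 µM nominal final, DMSO 0.8% final · System – NS3 helicase fragment of HCV · Buffer or medium – MOPS pH 6.5, MgCl2, DTT, Tween20, BSA · Signal – Cy5 beacon fluorescence read at start and 1 h · Also added – annealed dual-labelled DNA beacon duplex, ATP-started · Schedule – 1 h at 25 °C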
EBNA-1 inhibitor – EBNA-1 DNA-binding inhibitors, primary screen, biochemical, fluorescence polarization. inhibition, % at 14.8 µM. actives 0.34% (n = 300,000). AID 1950, 2009; in the data active = inhibition above about 28%
ALR inh – inhibitors of human ALR sulfhydryl oxidase, primary screen, biochemical, H2O2 detection, HRP-luminol luminescence, single point; inhibition, % (no concentration beside the values); purified ALR, DTT oxidation; actives 3.8% (n = 290,000); FAD-linked sulfhydryl oxidase ALR (Homo sapiens), P55789; AID 485317, 2010;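 active = mean replicate inhibition above about 79%, with every replicate also reaching it, limit read from the data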
Target sequence (P55789 whole entry, looked up): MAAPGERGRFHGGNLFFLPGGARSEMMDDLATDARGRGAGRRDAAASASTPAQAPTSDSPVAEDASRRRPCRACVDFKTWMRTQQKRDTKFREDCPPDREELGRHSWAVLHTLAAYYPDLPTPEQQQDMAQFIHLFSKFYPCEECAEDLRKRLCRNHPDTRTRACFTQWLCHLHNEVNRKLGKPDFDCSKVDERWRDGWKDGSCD
HCV core dimer – inhibitors of HCV core protein dimerization, primary screen, biochemical, TR-FRET, high-throughput; actives 0.33% (n = 300,000); TR-FRET GST/Flag-core106 dimerization, 1536-well; AID 1899, 2009; inhibition, % at 5 µM;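 active = inhibition above the mean of all tested compounds plus 3 SD, set per screening campaign, cut at about 45% in these data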
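Test system: GST/Flag-tagged HCV core106 proteins; Medium: KF-containing HEPES buffer, pH 7.45, DTT, CHAPS, BSA; Times: compound-protein-antibody incubation 4 h at 22.5 °C; Detection: TR-FRET 671 and 617 nm emission; Benchmarks: wells lacking GST-core106 and wells with excess unlabelled core106.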
M18AAP inhibitor – PfM18AAP inhibitors, malaria aminopeptidase, primary screen, biochemical, QFRET, recombinant enzyme | M18 aspartyl aminopeptidase (Plasmodium falciparum 3D7) | H-Glu-NHMec fluorogenic cleavage | inhibition, % at 7.35 µM | actives 1.2% (n = 290,000);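 active = inhibition above the campaign mean inhibition over all tested compounds plus 3 SD, cut at about 28% in these data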;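 note: 0% = plate median of test compound wells and 100% = 2 mM ZnCl2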
Numbers without * were called inactive; ? = inconclusive; nt = not tested or not shown. Rows were chosen to be rich in hits. Some 5.2% of all compounds tested hit in one or more screens of this group.

SMILES	ZTA DNA inh	NS3 helicase inh	EBNA-1 inhibitor	ALR inh	HCV core dimer	M18AAP inhibitor
Cc1ccc(NC(=O)CN(C)S(=O)(=O)c2cccc3cccnc23)cc1	0	20	0	95*	-1	6
CCCS(=O)(=O)Nc1c(C(=O)O)[nH]c2ccc(OC)cc12	-9	-1	-1	?	-6	-14
O=S1(=O)C=C(Sc2nnc(-c3ccccc3)o2)c2ccccc21	0	-6	10	78*	-2	-43
O=C(O)c1ccc(N2CC3CC(C2)c2cccc(=O)n2C3)c(NS(=O)(=O)c2cccc(C(F)(F)F)c2)c1 (stereo not given)	11	7	0	-5	6	2
Cn1c(NC(=O)COc2ccccc2)cc(=O)n(C)c1=O	5	8	7	99*	-5	4
C=CCn1c(CSc2ccccc2[N+](=O)[O-])n[nH]c1=S	-8	31	-1	58	65*	18
COc1ccc(-c2nn(-c3ccccc3)cc2/C=N/N2C(=O)CSC2=S)cc1	-6	12	-4	2	15	26
CCOc1ccc(NC(=O)CSc2nnc(C3CC3)n2N)cc1	3	3	9	98*	-1	-11
Cc1ccc(-c2nc3cnccn3c2Nc2c(C)cccc2C)o1	3	2	-1	98*	0	-100
CCN(CC)S(=O)(=O)c1cc(NC(=O)Cn2ncc(Cl)c(Cl)c2=O)ccc1C	-1	8	4	0	38	4
CCOC(=O)/C=c1\s/c(=C\c2ccc(C)cc2)c(=O)n1CC(=O)NCc1ccco1	11	-4	45*	21	11	-1
O=S(=O)(c1ccc2c(c1)C(=NO)c1cc(S(=O)(=O)N3CCCCC3)ccc1-2)N1CCCCC1	-17	-1	-5	-8	48*	-6
Cc1ccc(-c2nc(CS(=O)CC(=O)NCCN3CCCC3)c(C)o2)cc1 (stereo not given)	-1	0	-5	99*	0	-8
CC(=O)c1ccc(-c2ccc(C(=O)Nc3nc(C)c(C(C)=O)s3)o2)cc1	0	nt	nt	0	nt	nt
COc1ccccc1NC(=O)CCNC(=O)c1ccc(C)cc1	nt	-1	nt	2	nt	-2
O=C(NCc1cccc(F)c1)c1ccc2nc(N3CCOCC3)sc2c1	-4	3	-7	-3	2	3
Cc1cc(C(=O)Nc2ccc(C)c(C)c2)n(-c2ccccc2)n1	12	-11	-11	nt	5	-1
CN(C)CCOC(=O)NCC12CC3CC(CC(C3)C1)C2	0	-5	3	nt	2	-13
CCn1cc(C(C)NC(=O)Nc2ccccc2C(=O)OC)c(C)n1 (stereo not given)	-14	6	-5	-5	0	-4
CCN(CC)c1ccc(NC(=O)c2ccc(Br)o2)cc1	-5	-5	-6	96*	-24	-4
O=C(Nc1ccc(-n2cccn2)cc1)C1CCCCN1Cc1cccc2c1OCO2 (stereo not given)	10	3	-18	-7	-12	-11
C=CCn1c(NCc2ccc(N(C)C)cc2)nc2ccccc21	4	-1	3	99*	0	7
Cc1ccc(-n2c(N)cc(=O)nc2SCC(=O)NC2CCCCC2)cc1C	3	2	-1	7	-7	0
COc1cccc(/C=N/Nc2nc3ccccc3[nH]2)c1O	-3	-1	8	nt	-23	30*
O=C1NC(=O)C(Cc2ccccc2)(c2cccnc2)N1 (stereo not given)	-3	-4	-4	-14	-2	1
COc1cccc(/C=N\NC(=O)Cn2nnc3ccccc32)c1O	10	7	-13	45	-5	13
O=C(COc1ccccc1)N1CCN=C1c1ccccc1	-10	5	-2	nt	-4	4
CCOc1ccc(S(=O)(=O)NCCC(=O)N(CC)CC(=O)Nc2c(F)cccc2F)cc1	-3	nt	-3	-1	2	nt
Cc1ccc(Nc2nc(=O)c3cccnc3s2)cc1	-7	-14	0	-13	2	6

Source: PubChem BioAssay (several laboratories)
